PREPL inhibitor: PREPL enzyme inhibitors, primary screen, biochemical, fluorescence polarization. inhibition, % at 5.96 µM. Prolyl endopeptidase-like (Homo sapiens), Q4J6C6. 0.68% of 320,000 active. recombinant PREPL, fluorescence polarization activity-based probe. AID 2751, 2010; in the data active = inhibition above about 43%;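 note: 0% = enzyme with DMSO and 100% = wells lacking enzyme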
Rin1 Abl inh: inhibitors of Rin1-Abl protein binding, primary screen, biochemical, TR-FRET; Tyrosine-protein kinase ABL1 (Homo sapiens) + Ras and Rab interactor 1 (Homo sapiens), …; inhibition, % at 7.35 µM; 0.4% of 360,000 active; in the data active = inhibition above about 5%, passing the limit was not always enough
ALR inh: inhibitors of human ALR sulfhydryl oxidase, primary screen, biochemical, H2O2 detection, HRP-luminol luminescence, single point. inhibition, % (concentration not given with the values). 3.8% of 290,000 active. purified ALR, DTT oxidation;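 active = mean replicate inhibition above about 79%, with every replicate also reaching it, limit read from the data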
RBBP9 inhibitor: human RBBP9 inhibitors, primary screen, biochemical, fluorescence polarization, FP-Rh probe, HTS; Serine hydrolase RBBP9 (Homo sapiens), O75884; recombinant RBBP9; inhibition, % at 7.94 µM; 0.2% of 220,000 active;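 active = inhibition above the campaign mean of all tested compounds plus 3 SD, cut at about 14% in these data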;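 note: plate controls were DMSO wells with RBBP9 for no effect and wells lacking RBBP9 protein for full effect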
Target sequence (O75884 whole entry, looked up): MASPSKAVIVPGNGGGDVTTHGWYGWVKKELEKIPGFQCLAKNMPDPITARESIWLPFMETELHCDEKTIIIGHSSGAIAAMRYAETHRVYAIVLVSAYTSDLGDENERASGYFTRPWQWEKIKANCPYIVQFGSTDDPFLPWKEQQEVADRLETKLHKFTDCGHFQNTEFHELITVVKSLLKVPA
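Test system – recombinant human RBBP9 · Input – RBBP9 2.5 µM in dispensing solution, pre-mixing · Medium – Tris buffer pH 8.0, NaCl, Pluronic · Schedule – preincubation 30 min plus labeling 45 min at 25 °C · Measured by – fluorescence polarization · Measure – % inhibition · Controls – DMSO and no-protein wells · Replicates – one well per compound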
UBC13 polyUb: UBC13 polyubiquitin chain formation inhibitors, primary screen, biochemical, TR-FRET, uHTS; 0.47% of 330,000 active; Ubiquitin-conjugating enzyme E2 N (Homo sapiens), P61088; inhibition, % at 20 µM; in the data active = inhibition above about 45%, passing the limit was not always enough
SUMO HTRF inh: inhibitors of in vitro SUMOylation cascade, primary screen, biochemical, HTRF, uHTS | HTRF SUMOylation assay, SAE1/SAE2 + UBC9 | AID 2006, 2009 | 0.36% of 290,000 active | inhibition, % at 35 µM; in the data active = inhibition above about 50%, passing the limit was not always enough
Target sequence (P63279 whole entry, looked up): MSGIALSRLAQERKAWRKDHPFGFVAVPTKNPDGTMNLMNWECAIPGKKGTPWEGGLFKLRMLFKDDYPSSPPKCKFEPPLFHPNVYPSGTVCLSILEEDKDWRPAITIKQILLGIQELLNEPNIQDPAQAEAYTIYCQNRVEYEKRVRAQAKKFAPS
Rin1-Abl confirm: Rin1-Abl binding inhibitor retest, confirmation, biochemical, TR-FRET | shares compounds with Rin1 Abl inh | purified proteins | inhibition, % at 7.35 µM | 49% of 1,300 active | AID 602124, 2011
GFP quencher: GFP fluorescence inhibitors and quenchers, artefact control for Rin1-Abl interaction inhibitor project, biochemical | shares compounds with Rin1 Abl inh | inhibitors/quenchers counterscreen | inhibition, % at 6.75 µM | 8.5% of 1,300 active;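 note: ABL1-eGFP fusion protein alone without its partner RIN1-SBP; 0% = protein with vehicle and 100% = wells lacking protein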
GFP quench dose: GFP fluorescence inhibitors and quenchers, dose response, artefact control for Rin1-Abl interaction inhibitor project, biochemical | shares compounds with Rin1 Abl inh | GFP fluorescence interference/quenching counterscreen | IC50, µM | 230 tested, under 10 active | AID 602182, 2012; call rule not given here;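 note: ABL1-eGFP fusion protein alone without its RIN1 binding partner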
* hit, by the source's call; . = not tested or not shown. In the library only some 4.3% were active in any assay of this set; here they are far more common. Cut-off read from the data, not from the text of the source, unless noted: active = inhibition above about 6.5%; inactive = the rest.

SMILES	PREPL inhibitor	Rin1 Abl inh	ALR inh	RBBP9 inhibitor	UBC13 polyUb	SUMO HTRF inh	Rin1-Abl confirm	GFP quencher	others
O=C(COC(=O)CCc1ccccc1)Nc1ncc(Cl)cc1Cl	19	1	-7	-5	-8	1	.	.
CCOc1ccc(-n2c(SCC(=O)Nc3ccc(C(=O)O)cc3)nc3ccccc3c2=O)cc1	-3	0	.	.	-9	26	.	.
CC(=O)Nc1ccc(NC(=O)CSc2nnc(-c3ccccc3)n2Cc2ccc3c(c2)OCO3)cc1	11	7.8*	-30	1	7	-4	4	0
Cc1c(Cl)cccc1NC(=O)c1cc(S(=O)(=O)N2CCOCC2)cn1C	-1	8.4*	-10	.	-1	4	-1	-1
Cc1ccc(NS(=O)(=O)c2cc(OCC(N)=O)c(C)cc2Cl)cc1C	-6	12*	-4	-3	0	1	-1	-1
Cc1cccc(NC(=O)CNC(=O)COc2cccnc2[N+](=O)[O-])c1C	6	2	-6	.	4	.	.	.
Cc1c(NC(=O)c2ccc(N(C)S(=O)(=O)c3ccccc3)cc2)c(=O)n(-c2ccccc2)n1C	14	9.8*	-4	-4	2	4	1	-2
N#CCc1ccnc2ccccc12	.	-2	.	.	.	.	.	.
CC1(C)Cc2nc3nc(SCC(=O)NCCc4ccccc4)n(-c4ccccc4)c(=O)c3cc2CO1	-1	8.2*	-18	3	-7	-16	6	2
CCc1ccccc1NC(=O)N1CCC(NC(=O)C(Cc2ccccc2)NC(C)=O)CC1 (centres undefined)	9	-2	11	6	-4	3	.	.
CC12CN3CC(C)(CN(C1)C3c1ccccc1F)C2 (centres undefined)	7	6.1*	-5	4	-5	1	-3	-1
O=C1c2ccccc2C(=O)N1/N=C/c1ccc(O)c(O)c1	13	11*	99*	-9	-21	2	-3	6
COc1ccc(CNC(=O)CCSCc2cccc(F)c2)cc1	-4	3	-3	.	-6	22	.	.
Nc1cc(=O)[nH]c(SCC(=O)Nc2nnc(-c3ccccc3)s2)n1	4	5	18	-5	3	2	.	.
CC1CCN(C(=O)c2[nH]cnc2C(=O)NCc2ccc(CNC(=O)OC(C)(C)C)cc2)CC1	3	4	-1	.	16	.	.	.
Cc1csc2c(NC3CCN(Cc4ccccc4)CC3)ncnc12	9	5.6*	0	3	-5	-6	0	0
CCCCCCN1C=CC(=C/C=C(\C#N)C(=O)OCC)C=C1	26	-31	5	-9	-350	-6	.	.
c1ccc(C(c2ccccn2)c2ccccn2)cc1	0	6.5*	-6	-8	5	18	7.3*	1
COc1ccc(C(=O)CC(C#N)c2ccc3c(c2)OCO3)cc1OC (centres undefined)	.	11*	.	.	.	.	-3	0
OCCCNc1ncnc2c1ncn2[C@H]1CN(C2CCCC2)C[C@@H](CO)O1	.	0	.	.	.	.	.	.
Cc1ccc(C)c(OCCCNC2CCCC2)c1C	-6	13*	-1	5	3	-23	1	-1
CCCN(CC(=O)Nc1ccc(F)c(F)c1F)C(=O)Cc1ccc(S(=O)(=O)N2CCOCC2)s1	21	2	-16	.	-34	.	.	.
CC1(C(=O)Nc2ccc(Cl)cc2)Cc2c(-c3ccc(C(N)=O)cc3)ccnc2O1 (centres undefined)	.	5	.	.	.	.	.	.
O=C(C[C@H]1C/C=C\CC[C@H](Cc2ccc(F)cc2)C(=O)OC[C@H]2CCCN2C1=O)N[C@H](CO)Cc1ccccc1	34	0	.	.	-10	.	.	.

Bioassay records from PubChem.
